Test results: ChEMBL document CHEMBL1138754, “Synthesis of taxoids with improved cytotoxicity and solubility for use in tumor-specific delivery” (J Med Chem, 2004)
≈ marks a conversion by molar mass, not a printed value.

What was measured:
A549 [1] = experiment: In vitro inhibitory concentration that inhibits 50% of the growth of A549 non small cell lung carcinoma cell line after 72 hr of drug exposure.; assay type: functional, cell-based; details: Homo sapiens, A549, 72 h
[2] = Solubility in 10% DMSO(expressed as mean of 3 determinations); assay type: physicochemical; details: read-out: S
Method in brief: (§1)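 200 μg of taxane was dissolved in 50 µL of organic solvent (DMA, DMSO or ethanol), then diluted to 500 µL (10% organic) with conjugation buffer: 0.1 M potassium phosphate, 1 mM EDTA, pH 6.5. The mixture was vortexed and centrifuged, and the taxane concentration in the supernatant was measured spectrophotometrically.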

MCF7 [3] = experiment: In vitro inhibitory concentration that inhibits 50% of the growth of MCF-7 human breast cell carcinoma cell line after 72 hr of drug exposure.; assay type: functional, cell-based; details: MCF7, 72 h
[4] = Solubility in 10% Ethanol (expressed as mean of 3 determinations); assay type: physicochemical; details: read-out: S; method in brief: as §1
[5] = Solubility in 10% DMA (expressed as mean of 3 determinations); assay type: physicochemical; details: read-out: S; method in brief: as §1
[6] = Solubility in 10% DMA(expressed as mean of 3 determinations); assay type: physicochemical; details: read-out: S; method in brief: as §1
NCI/ADR-RES = experiment: Inhibitory concentration that inhibits 50% of the growth of NCI ADR RES human […] cell carcinoma cell line after 72 h of drug exposure.; assay type: functional, cell-based
[7] = Inhibitory concentration that inhibits 50% of the growth of Namalwa MDR Burkitts lymphoma MDR cell carcinoma cell line after 72 hr of drug exposure.; assay type: functional, cell-based; details: Homo sapiens
MCF7 [8] = experiment: Inhibitory concentration that inhibits 50% of the growth of MCF-7 human breast cell carcinoma cell line after 72 hr of drug exposure. (Table 3); assay type: functional, cell-based; details: MCF7, 72 h
Breast carcinoma cell = experiment: Inhibitory concentration that inhibits 50% of the growth of LCC6/P9 human breast cell carcinoma cell line after 72 hr of drug exposure.; assay type: functional, cell-based
MDR = experiment: Inhibitory concentration that inhibits 50% of the growth of LGM MDR human breast cell carcinoma cell line after 72 hr of drug exposure.; assay type: functional, cell-based
[9] = Inhibitory concentration that inhibits 50% of the growth of Namalwa Burkitts lymphoma cell carcinoma cell line after 72 hr of drug exposure.; assay type: functional, cell-based; details: Homo sapiens
A549 [10] = experiment: In vitro inhibitory concentration that inhibits 50% of the growth of A549 non small cell lung carcinoma cell line after 72 hr of drug exposure. (IC50 based on 2 separate determinations); assay type: functional; details: Homo sapiens, A549, 72 h
MCF7 [11] = experiment: In vitro inhibitory concentration that inhibits 50% of the growth of MCF-7 human breast cell carcinoma cell line after 72 hr of drug exposure. (IC50 based on 2 separate determinations); assay type: functional; details: MCF7, 72 h
[12] = Solubility in 10% DMSO (expressed as mean of 3 determinations); assay type: physicochemical; details: read-out: S; method in brief: as §1

IC50 (A549 [1]) [nM] | solubility [2] [µg/mL] | IC50 (MCF7 [3]) [nM] | solubility [4] [µg/mL] | solubility [5] [µg/mL] | solubility [6] [µg/mL] | IC50 (MCF7 [8]) [nM] | IC50 (Breast carcinoma cell) [nM] | IC50 (A549 [10]) [nM] | IC50 (MCF7 [11]) [nM] | solubility [12] [µg/mL] | SMILES | IC50 (NCI/ADR-RES) [nM] | IC50 [7] [nM] | IC50 (MDR) [nM] | IC50 [9] [nM]
0.13 | 4 (≈ 4.08 µM) | 0.07 | 2 (≈ 2.04 µM) | 10 (≈ 10.2 µM) | – | – | – | – | – | – | COc1ccc(OC)c(C(=O)O[C@H]2C3[C@](C)(C(=O)[C@H](O)C4=C(C)[C@@H](OC(=O)[C@H](O)[C@H](C=C(C)C)NC(=O)OC(C)(C)C)C[C@]2(O)C4(C)C)C(OC(=O)CCSSC)C[C@H]2OC[C@@]32OC(C)=O)c1 (stereo partly specified) | – | – | – | –
0.09 | 14 (≈ 14.3 µM) | 0.05 | 10 (≈ 10.2 µM) | – | 8 (≈ 8.16 µM) | 0.4 | 1 | – | – | – | COc1ccc(OC)c(C(=O)O[C@H]2C3[C@](C)(C(=O)[C@H](OC(=O)CCSSC)C4=C(C)[C@@H](OC(=O)[C@H](O)[C@H](C=C(C)C)NC(=O)OC(C)(C)C)C[C@]2(O)C4(C)C)C(O)C[C@H]2OC[C@@]32OC(C)=O)c1 (stereo partly specified) | 15 | 0.65 | 4 | 0.53
0.8 | – | 1 | – | – | – | – | – | – | – | – | CSSCCC(=O)O[C@H]1C(=O)[C@]2(C)C(O)C[C@H]3OC[C@@]3(OC(C)=O)C2[C@H](OC(=O)c2ccccc2)[C@]2(O)C[C@H](OC(=O)[C@H](O)[C@H](C=C(C)C)NC(=O)OC(C)(C)C)C(C)=C1C2(C)C (stereo partly specified) | – | – | – | –
0.29 | 82 (≈ 70.9 µM) | 0.06 | 55 (≈ 47.6 µM) | – | 79 (≈ 68.3 µM) | 0.5 | 1.6 | – | – | – | COc1ccc(OC)c(C(=O)O[C@H]2C3[C@](C)(C(=O)[C@H](OC(=O)CCOCCOCCOCCOCCSSC)C4=C(C)[C@@H](OC(=O)[C@H](O)[C@H](C=C(C)C)NC(=O)OC(C)(C)C)C[C@]2(O)C4(C)C)C(O)C[C@H]2OC[C@@]32OC(C)=O)c1 (stereo partly specified) | 19 | 0.9 | 18 | 0.45
1.1 | – | 1 | – | – | – | – | – | – | – | – | CSSCCN1CCN(C(=O)O[C@H]2C(=O)[C@]3(C)C(O)C[C@H]4OC[C@@]4(OC(C)=O)C3[C@H](OC(=O)c3ccccc3)[C@]3(O)C[C@H](OC(=O)[C@H](O)[C@H](C=C(C)C)NC(=O)OC(C)(C)C)C(C)=C2C3(C)C)CC1 (stereo partly specified) | – | – | – | –
– | 110 (≈ 77.4 µM) | – | 127 (≈ 89.4 µM) | 97 (≈ 68.3 µM) | – | – | – | 1.1 | 0.58 | – | COc1ccc(OC)c(C(=O)O[C@H]2C3[C@](C)(C(=O)[C@H](OC(=O)CCOCCOCCOCCOCCOCCOCCOCCOCCOCCOCCSSC)C4=C(C)[C@@H](OC(=O)[C@H](O)[C@H](C=C(C)C)NC(=O)OC(C)(C)C)C[C@]2(O)C4(C)C)C(O)C[C@H]2OC[C@@]32OC(C)=O)c1 (stereo partly specified) | – | – | – | –
0.3 | 26 (≈ 24.4 µM) | 0.039 | 32 (≈ 30.1 µM) | 26 (≈ 24.4 µM) | – | – | – | – | – | – | COc1ccc(OC)c(C(=O)O[C@H]2C3[C@](C)(C(=O)[C@H](OC(=O)N4CCN(CCSSC)CC4)C4=C(C)[C@@H](OC(=O)[C@H](O)[C@H](C=C(C)C)NC(=O)OC(C)(C)C)C[C@]2(O)C4(C)C)C(O)C[C@H]2OC[C@@]32OC(C)=O)c1 (stereo partly specified) | – | – | – | –
– | – | – | 13 (≈ 11.2 µM) | 11 (≈ 9.51 µM) | – | – | – | 1 | 0.32 | 17 (≈ 14.7 µM) | COc1ccc(OC)c(C(=O)O[C@H]2C3[C@](C)(C(=O)[C@H](O)C4=C(C)[C@@H](OC(=O)[C@H](O)[C@H](C=C(C)C)NC(=O)OC(C)(C)C)C[C@]2(O)C4(C)C)C(OC(=O)CCOCCOCCOCCOCCSSC)C[C@H]2OC[C@@]32OC(C)=O)c1 (stereo partly specified) | – | – | – | –
